One may read the IC50 as the midpoint of a concentration-inhibition curve. As a reminder, the EC50 is the concentration that produces a half-maximal response. The term bioavailability denotes dose-corrected exposure relative to a reference, in per cent. As a reminder, the half-life is the time in which the quantity being followed falls by half.

Data set [1] concerns the target Voltage-gated inwardly rectifying potassium channel KCNH2 (Homo sapiens, UniProt Q12809). The data set can be described thus: Inhibition of human ERG by IKr binding assay.
Data set [2] deals with T1, Beta-3 adrenergic receptor (Homo sapiens, UniProt P13945). The data set can be described thus: Agonist activity at human beta-3 adrenergic receptor expressed in CHO cells assessed as increase in cAMP level after 30 mins by LANCE TR-FRET assay relative to R-(-)-isoproterenol. Format: functional, cell-based. Summed up:
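Efficacy: the fitted maximal value of each test compound's concentration–response curve, expressed as a percent of the maximal response to R-(−)-isoproterenol.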
Target sequence in this assay (P13945 whole entry, looked up): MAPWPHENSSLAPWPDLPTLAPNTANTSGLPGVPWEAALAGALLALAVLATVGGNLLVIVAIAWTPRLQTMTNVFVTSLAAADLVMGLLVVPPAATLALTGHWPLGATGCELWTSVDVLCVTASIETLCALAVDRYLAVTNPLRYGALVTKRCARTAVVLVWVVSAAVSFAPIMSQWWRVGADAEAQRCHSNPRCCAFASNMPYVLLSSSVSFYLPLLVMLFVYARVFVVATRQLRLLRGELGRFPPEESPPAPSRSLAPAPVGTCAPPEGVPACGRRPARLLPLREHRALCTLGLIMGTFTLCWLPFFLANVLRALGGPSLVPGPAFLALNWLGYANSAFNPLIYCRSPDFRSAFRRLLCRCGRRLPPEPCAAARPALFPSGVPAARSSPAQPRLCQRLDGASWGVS
On the technique in general: Changes in cAMP serve as a functional read-out for many G protein-coupled receptors.

Data set [3] deals with Beta-1 adrenergic receptor (Homo sapiens, UniProt P08588). Kind of data set: Displacement of [125I]CYP from human beta-1 adrenergic receptor expressed in CHO cell membrane after 1 hr by scintillation counting method. Format: cell membranes. (In general: Displacement assays read how much labelled ligand stays bound in the presence of the test substance.)
Beta-1 adrenergic receptor, sequence (P08588 whole entry): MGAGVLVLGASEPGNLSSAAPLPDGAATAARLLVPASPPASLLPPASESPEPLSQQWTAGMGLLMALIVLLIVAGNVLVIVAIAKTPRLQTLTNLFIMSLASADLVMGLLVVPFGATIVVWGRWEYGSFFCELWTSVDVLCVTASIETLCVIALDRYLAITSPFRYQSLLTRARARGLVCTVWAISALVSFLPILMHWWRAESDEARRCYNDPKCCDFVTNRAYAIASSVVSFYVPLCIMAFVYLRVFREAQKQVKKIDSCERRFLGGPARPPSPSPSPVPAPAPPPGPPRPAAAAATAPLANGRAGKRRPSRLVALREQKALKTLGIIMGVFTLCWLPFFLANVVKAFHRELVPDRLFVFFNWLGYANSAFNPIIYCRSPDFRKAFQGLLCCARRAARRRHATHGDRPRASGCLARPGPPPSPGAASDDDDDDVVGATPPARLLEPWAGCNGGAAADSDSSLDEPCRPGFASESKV
In data set [4] the target is Beta-2 adrenergic receptor (Homo sapiens, UniProt P07550). The data set can be described thus: Displacement of [125I]CYP from human beta-2 adrenergic receptor expressed in CHO cell membrane after 1 hr by scintillation counting method. Format: cell membranes.
Beta-2 adrenergic receptor, sequence (P07550 whole entry): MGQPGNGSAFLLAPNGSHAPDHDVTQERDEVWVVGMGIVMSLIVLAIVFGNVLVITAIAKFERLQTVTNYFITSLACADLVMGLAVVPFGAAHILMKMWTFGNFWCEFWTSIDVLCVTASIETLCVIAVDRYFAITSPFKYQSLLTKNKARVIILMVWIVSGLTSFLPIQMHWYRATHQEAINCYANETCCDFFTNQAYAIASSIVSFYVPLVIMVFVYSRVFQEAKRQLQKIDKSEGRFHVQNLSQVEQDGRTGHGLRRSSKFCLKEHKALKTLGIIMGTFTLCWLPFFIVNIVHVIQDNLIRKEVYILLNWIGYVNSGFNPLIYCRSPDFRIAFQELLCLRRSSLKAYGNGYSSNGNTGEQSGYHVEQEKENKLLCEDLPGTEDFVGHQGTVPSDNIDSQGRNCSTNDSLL
Data set [5] concerns the target T1, Beta-3 adrenergic receptor. Kind of data set: Agonist activity at human beta-3 adrenergic receptor expressed in CHO cells assessed as increase in cAMP level after 30 mins by LANCE TR-FRET assay. Format: functional, cell-based.
Target sequence in this assay (P13945 whole entry): as the sequence (P13945 whole entry, looked up) above
Another data set relates to Rattus norvegicus. Kind of data set: Dose normalized AUC in rat at 2 mg/kg, po. Type of data set: ADME, organism-based. The following applies: in vivo.
Data set [6] is described as follows: Oral bioavailability in rat at 2 mg/kg. Type of data set: ADME, organism-based. The following applies: in vivo.
A short description of data set [7]: Half life in rat at 1 mg/kg, iv or 2 mg/kg, po. Format: ADME, organism-based. To be noted: in vivo.
A short description of data set [8]: Plasma clearance in rat at 1 mg/kg, iv or 2 mg/kg, po. Type of data set: ADME, organism-based.
The nature of data set [9]: Volume of distribution in rat at 1 mg/kg, iv or 2 mg/kg, po. Format: ADME, organism-based. The following applies: in vivo.
The nature of data set [10]: Half life in dog at 0.5 mg/kg, iv or 2 mg/kg, po. The following applies: in vivo. Format: ADME, organism-based, Canis lupus familiaris.
The nature of data set [11]: Plasma clearance in dog at 0.5 mg/kg, iv or 2 mg/kg, po. Format: ADME, organism-based, Canis lupus familiaris.
A short description of data set [12]: Oral bioavailability in dog at 2 mg/kg. Format: ADME, organism-based, Canis lupus familiaris. To be noted: in vivo.
Data set [13] can be described thus: Volume of distribution in dog at 0.5 mg/kg, iv or 2 mg/kg, po. Format: ADME, organism-based, Canis lupus familiaris. The following applies: in vivo.
Another data set deals with Canis familiaris. The data set can be described thus: Dose normalized AUC in dog at 2 mg/kg, po. Format: ADME, organism-based, Canis lupus familiaris. The following applies: in vivo.
Data set [14] is described as follows: Stability in dog liver microsomes assessed as residual compound after 45 mins. Type of data set: ADME, Canis lupus familiaris. To be noted: read-out: Stability. A general note: Liver microsomes are vesicles of endoplasmic reticulum, rich in cytochrome P450 enzymes.
Data set [15] can be described thus: Stability in rat liver microsomes assessed as residual compound after 45 mins. Type of data set: ADME. The following applies: read-out: Stability.
A short description of data set [16]: Stability in human liver microsomes assessed as residual compound after 45 mins. Type of data set: ADME. To be noted: read-out: Stability.
A short description of data set [17]: Volume of distribution in rhesus monkey. Format: ADME, organism-based, Macaca mulatta. To be noted: in vivo.
A short description of data set [18]: Plasma clearance in rhesus monkey. Type of data set: ADME, organism-based, Macaca mulatta.
Another data set relates to Rhesus monkey. Kind of data set: Dose normalized AUC in po dosed rhesus monkey. The following applies: in vivo. Type of data set: ADME, organism-based, Macaca mulatta.
A short description of data set [19]: Half life in rhesus monkey. Format: ADME, organism-based, Macaca mulatta. The following applies: in vivo.
The nature of data set [20]: Oral bioavailability rhesus monkey. Type of data set: ADME, organism-based, Macaca mulatta. To be noted: in vivo.
The nature of data set [21]: Stability in dog hepatocytes assessed as residual compound after 60 mins. Type of data set: ADME, cell-based, Canis lupus familiaris, Hepatocyte. The following applies: read-out: Stability.
Data set [22] can be described thus: Stability in rhesus monkey liver microsomes assessed as residual compound after 45 mins. Format: ADME, Macaca mulatta. To be noted: read-out: Stability.
Data set [23] is described as follows: Stability in rat hepatocytes assessed as residual compound after 60 mins. Format: ADME, cell-based, Hepatocyte. To be noted: read-out: Stability.
The nature of data set [24]: Stability in human hepatocytes assessed as residual compound after 60 mins. The following applies: read-out: Stability. Type of data set: ADME, cell-based, Hepatocyte.

Bounds are passed on as bounds.

Voltage-gated inwardly rectifying potassium channel KCNH2, sequence (Q12809 whole entry): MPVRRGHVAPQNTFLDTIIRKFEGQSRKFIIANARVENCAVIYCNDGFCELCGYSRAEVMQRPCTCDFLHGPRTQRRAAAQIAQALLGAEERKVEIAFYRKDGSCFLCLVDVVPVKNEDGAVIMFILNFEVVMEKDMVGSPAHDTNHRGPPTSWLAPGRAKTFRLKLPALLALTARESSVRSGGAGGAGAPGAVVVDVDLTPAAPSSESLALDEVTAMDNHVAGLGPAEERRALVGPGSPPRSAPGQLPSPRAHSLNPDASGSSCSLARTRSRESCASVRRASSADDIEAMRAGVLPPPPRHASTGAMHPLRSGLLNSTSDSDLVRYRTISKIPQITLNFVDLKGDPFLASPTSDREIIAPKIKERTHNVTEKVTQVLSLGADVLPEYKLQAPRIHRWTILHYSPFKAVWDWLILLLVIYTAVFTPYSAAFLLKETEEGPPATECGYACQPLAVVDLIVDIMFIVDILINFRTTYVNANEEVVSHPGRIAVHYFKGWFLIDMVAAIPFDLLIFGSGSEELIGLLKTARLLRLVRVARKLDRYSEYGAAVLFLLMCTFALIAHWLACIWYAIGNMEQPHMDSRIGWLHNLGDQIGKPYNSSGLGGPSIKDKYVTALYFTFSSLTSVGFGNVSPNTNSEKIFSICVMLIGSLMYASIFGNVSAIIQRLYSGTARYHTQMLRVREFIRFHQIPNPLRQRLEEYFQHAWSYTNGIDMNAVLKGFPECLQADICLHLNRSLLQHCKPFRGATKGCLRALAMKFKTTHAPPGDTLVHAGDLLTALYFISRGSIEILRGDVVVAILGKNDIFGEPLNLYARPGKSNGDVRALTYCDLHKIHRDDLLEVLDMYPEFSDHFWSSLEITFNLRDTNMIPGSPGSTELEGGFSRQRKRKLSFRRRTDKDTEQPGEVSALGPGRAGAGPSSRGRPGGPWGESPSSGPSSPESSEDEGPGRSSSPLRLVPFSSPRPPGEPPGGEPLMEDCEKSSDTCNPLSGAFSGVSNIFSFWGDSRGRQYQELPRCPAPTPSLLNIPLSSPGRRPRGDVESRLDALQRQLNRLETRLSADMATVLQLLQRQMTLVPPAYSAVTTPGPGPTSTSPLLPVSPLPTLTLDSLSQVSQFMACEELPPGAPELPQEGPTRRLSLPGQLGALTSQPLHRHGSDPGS

As to `Nc1nc(CNC(=O)c2ccc(C[C@@H]3CC[C@H]([C@H](O)c4ccccc4)N3)cc2)cs1`, the IC50 in data set [1] was greater than 30 µM; in data set [3], greater than 20 µM; in [4] it was 5.2 µM. For the same compound, in data set [2], the %max came out at 84%. Also, the EC50 in data set [5] worked out at 0.024 µM.
Take `CCOC(=O)[C@@H]1[C@@H]2CN(C(=O)c3ccc(C[C@@H]4CC[C@H]([C@H](O)c5ccccc5)N4)cc3)C[C@@H]21`: the %max in data set [2] came out at 97%. Further, the half-maximal inhibitory concentration (IC50) in [3] and in [4] was greater than 20 µM throughout. Moreover, the concentration giving a half-maximal response (EC50) in data set [5] was determined as 0.075 µM.
Turning to `CC1(C)CC2(CCN(C(=O)c3ccc(C[C@@H]4CC[C@H]([C@H](O)c5ccccc5)N4)cc3)CC2)C(=O)O1`, the values for the IC50 in data set [1], in data set [3] and in data set [4] were 31 µM, greater than 20 µM and 11 µM, respectively. Further, in the data set with Rattus norvegicus, the AUC/dose was determined as 0.16 µM·h/mg/kg. Moreover, in data set [2], the %max turned out to be 85%. Further, the bioavailability in [6] was 38%. This compound gave a half-life in data set [7] of 2 h. In data set [8], this compound registered a clearance of 86 mL/min/kg. In data set [9], this compound came in with a Vd of 9.5 L/kg. For the same compound, the EC50 in data set [5] was determined as 0.0019 µM.
On to `Cn1nnc([C@H]2[C@@H]3CN(C(=O)c4ccc(C[C@@H]5CC[C@H]([C@H](O)c6ccccc6)N5)cc4)C[C@@H]32)n1`, for which the half-life in data set [10] was 3.7 h; in data set [7], 3.2 h. The IC50 in [1] was 17 µM; in data set [3], greater than 20 µM; in [4], greater than 20 µM. Further, the AUC/dose worked out at 0.73 µM·h/mg/kg with Rattus norvegicus and 0.99 µM·h with Canis familiaris. Moreover, the values for the clearance in data set [11] and in data set [8] were 19 mL/min/kg and 29 mL/min/kg, respectively. For the same compound, the %max in data set [2] turned out to be 97%. In addition, the bioavailability in data set [6] is 56%; in data set [12], 51%. Moreover, the Vd in data set [13] worked out at 5.5 L/kg; in data set [9], 6.5 L/kg. Further, in [5], the EC50 was 0.0054 µM.
In the case of `CCOC(=O)C1CCN(C(=O)c2ccc(C[C@@H]3CC[C@H]([C@H](O)c4ccccc4)N3)cc2)CC1`, the %max in data set [2] was 95%. The IC50 was greater than 20 µM in [3] and 10.9 µM in [4]. Besides, the EC50 in data set [5] was found to be 0.063 µM.
As for `Nc1nc(CC(=O)Nc2ccc(C[C@@H]3CC[C@H]([C@H](O)c4ccccc4)N3)cc2)cs1`, the %max in data set [2] was 99%.
For `O=C(c1ccc(C[C@@H]2CC[C@H]([C@H](O)c3ccccc3)N2)cc1)N1CCC2(CCOC2=O)CC1`, the half-life in [10] was 3.2 h; in [7], 2.5 h. The remaining at 0.75 h worked out at 78% in data set [14], 56% in [15] and 53% in [16]. Also, the figures for the IC50 in data set [1], in data set [3] and in data set [4] were 46 µM, greater than 20 µM and 5.6 µM, respectively. For the same compound, the AUC/dose in the data set on Rattus norvegicus stood at 0.21 µM·h/mg/kg; in the data set with Canis familiaris, 0.23 µM·h. The clearance came out at 31 mL/min/kg in data set [11] and 56 mL/min/kg in [8]. The %max in data set [2] came out at 89%. Further, the bioavailability in [6] came out at 31%; in [12] it was 17%. Also, the values for the Vd in data set [13] and in [9] were 7.4 L/kg and 7.2 L/kg, respectively. For the same compound, the EC50 in data set [5] is 0.0033 µM.
For `CCc1nnc([C@H]2[C@@H]3CN(C(=O)c4ccc(C[C@@H]5CC[C@H]([C@H](O)c6ccccc6)N5)cc4)C[C@@H]32)o1`, the figures for the half-life in data set [10], in [7] and in [19] were 3.7 h, 3 h and 2.4 h, respectively. The AUC/dose in the data set on Rattus norvegicus stood at 0.21 µM·h/mg/kg; in the data set with Rhesus monkey it was 0.06 µM·h; in the data set with Canis familiaris it was 0.46 µM·h. Further, the clearance in [11] was found to be 36 mL/min/kg; in [8], 56 mL/min/kg; in data set [18] it was 30 mL/min/kg. Further, the %max in [2] came out at 97%. The figures for the bioavailability in [6], in [12] and in [20] were 33%, 44% and 5%, respectively. The IC50 in [3] and in data set [4] was greater than 20 µM each time. Moreover, the Vd in [17] stood at 5.2 L/kg; in data set [13] it was 9.2 L/kg; in data set [9] it was 9.3 L/kg. Besides, the EC50 in data set [5] is 0.0031 µM.
With `O=C(Nc1ccc(C[C@@H]2CC[C@H]([C@H](O)c3cccnc3)N2)cc1)C1CCc2ccnn21` (some centres undefined), the %max in data set [2] turned out to be 84%. In data set [5], the concentration for a half-maximal effect (EC50) stood at 0.0037 µM.
For the compound `CCOC(=O)[C@H]1[C@@H]2CN(C(=O)c3ccc(C[C@@H]4CC[C@H]([C@H](O)c5ccccc5)N4)cc3)C[C@@H]21`, the %max in [2] turned out to be 90%. For the same compound, the IC50 is greater than 20 µM in data set [3] and 13.4 µM in data set [4]. In addition, the EC50 in data set [5] is 0.00049 µM.
Take `CCS(=O)(=O)C1CCN(C(=O)c2ccc(C[C@@H]3CC[C@H]([C@H](O)c4ccccc4)N3)cc2)CC1`: the figures for the IC50 in data set [1], in [3] and in [4] were greater than 60 µM, greater than 20 µM and greater than 20 µM, respectively. Moreover, the %max in data set [2] is 100%. Also, the EC50 in data set [5] was found to be 0.0097 µM.
Take `O=C(c1ccc(C[C@@H]2CC[C@H]([C@H](O)c3ccccc3)N2)cc1)N1C[C@@H]2[C@H](C1)[C@H]2c1nnco1`: the remaining at 0.75 h in [14] was found to be 73%; in data set [15] it was 98%; in [22] it was 80%; in data set [16], 84%. Also, the values for the half-inhibitory concentration (IC50) in data set [1], in data set [3] and in [4] were 55 µM, greater than 20 µM and greater than 20 µM, respectively. In the data set with Rattus norvegicus, this compound had an AUC/dose of 0.26 µM·h/mg/kg. The remaining at 1 h in data set [21], in data set [23] and in data set [24] was no less than 85% in each case. Besides, the %max in [2] was determined as 101%. The compound also had a bioavailability in data set [6] of 43%. The compound also gave a half-life in data set [7] of 1.4 h. In addition, the clearance in data set [8] amounted to 62 mL/min/kg. Besides, in data set [9], the Vd stood at 9 L/kg. Also, the EC50 in data set [5] stood at 0.0017 µM.

The values are drawn from ChEMBL document CHEMBL3745665, “Discovery of benzamides as potent human β3 adrenergic receptor agonists” (Bioorg Med Chem Lett, 2016).
